Consider 12 molecules from ChEMBL document CHEMBL1806387, “Discovery of 1,2,4-thiadiazolidine-3,5-dione analogs that exhibit unusual and selective rapid cell death kinetics against acute myelogenous leukemia cells in culture” (Bioorg Med Chem Lett, 2011).

Calls of active or inactive are those of the source. No cut-off for these calls is given here.

One data set concerns MV4-11. Put plainly: Cytotoxicity against human MV411 cells after 24 hrs by Annexin V-Fluorescein isothiocyanate and 7-aminoactinomycin D staining. The data set is classed as functional. Particulars: MV4-11, 24 h, read-out: LD50 (the source's name). The gist of the method: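 MV4-11 human AML cells (ATCC) seeded at 300,000 cells/mL in IMDM with 10% FBS. Cells exposed to at least 4 concentrations for 24 hours. Stained with Annexin V-FITC and 7-AAD, then run on flow cytometry (BD LSRII) 15 minutes later. Viable cells gated as Annexin V-negative/7-AAD-negative and expressed as percent of untreated control.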
Regarding `C=CCn1sc(=O)n(Cc2ccc(CN)cc2)c1=O.Cl`, the CC50 worked out at 6.7 µM.
The same measure, in the same setting: the value for `Cn1sc(=O)n(Cc2ccccc2)c1=O` was 4.01 µM; that for `O=C([O-])c1ccc(Cn2c(=O)sn(CCCl)c2=O)cc1.[Na+]` was above 20 µM.
Still for that read-out and setting: under `O=c1sn(CCCl)c(=O)n1Cc1ccccc1` stands 2.03 µM; under `O=c1sn(CCBr)c(=O)n1Cc1ccccc1`, 3.5 µM.
Still for that read-out and setting: the value for `Cl.NCc1cccc(Cn2c(=O)sn(CCCl)c2=O)c1` was 4.4 µM.
With `Cl.NCc1ccc(Cn2c(=O)sn(CCBr)c2=O)cc1`, the CC50 stood at 4.51 µM.
The same measure, in the same setting: the value for `CCn1sc(=O)n(Cc2ccccc2)c1=O` [KRM-7777] was 9.21 µM.
For the molecule `Cl.NCc1ccc(Cn2c(=O)sn(CCCl)c2=O)cc1`, the CC50 amounted to 3.01 µM.
`CCCn1sc(=O)n(Cc2ccccc2)c1=O`: the CC50 stood at 11.6 µM.
The same measure, in the same setting: the value for `CCn1sc(=O)n(Cc2ccc(CN)cc2)c1=O.Cl` was 15.5 µM; that for `C=CCn1sc(=O)n(Cc2ccccc2)c1=O` was 9.2 µM.

The subject of another data set is MV4-11. The experiment in a line: Cytotoxicity against human MV411 cells assessed as reduction of cell viability at 20 uM after 2 hrs by Annexin V-Fluorescein isothiocyanate and 7-aminoactinomycin D staining.
Conditions: not given
It is filed as functional, cell-based. Summed up:
(§1)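 MV4-11 cells (ATCC) seeded at 300,000 cells/mL in IMDM with 10% FBS and exposed to compound for the stated time in time-course runs. Cells stained with Annexin V-FITC plus 7-AAD and read by flow cytometry 15 minutes later. Viability is the Annexin V-negative/7-AAD-negative fraction, expressed relative to untreated control.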
Take `Cn1sc(=O)n(Cc2ccccc2)c1=O`: the outcome was Active.
Same read-out and setting: under `C=CCn1sc(=O)n(Cc2ccccc2)c1=O` stands “Active”.

Test system in another data set: not listed separately
The experiment in a line: Cytotoxicity against human hematopoietic stem cells assessed as reduction of cell viability after 24 hrs by Annexin V-Fluorescein isothiocyanate and 7-aminoactinomycin D staining.
Conditions: not given
It is filed as cell-based.
On to `C=CCn1sc(=O)n(Cc2ccc(CN)cc2)c1=O.Cl`, for which the Activity result was “Non-toxic”.
On the same count and under the same terms, under `Cn1sc(=O)n(Cc2ccccc2)c1=O` stands “Non-toxic”; under `O=C([O-])c1ccc(Cn2c(=O)sn(CCCl)c2=O)cc1.[Na+]`, “Non-toxic”; under `O=c1sn(CCCl)c(=O)n1Cc1ccccc1`, “Non-toxic”.
The same measure, in the same setting: under `O=c1sn(CCBr)c(=O)n1Cc1ccccc1` stands “Non-toxic”; under `Cl.NCc1cccc(Cn2c(=O)sn(CCCl)c2=O)c1`, “Non-toxic”; under `Cl.NCc1ccc(Cn2c(=O)sn(CCBr)c2=O)cc1`, “Non-toxic”.
Same read-out and setting: under `CCn1sc(=O)n(Cc2ccccc2)c1=O` [KRM-7777] stands “Non-toxic”; under `Cl.NCc1ccc(Cn2c(=O)sn(CCCl)c2=O)cc1`, “Non-toxic”.
On to `CCCn1sc(=O)n(Cc2ccccc2)c1=O`, for which the Activity result is recorded as “Non-toxic”.
Consider `CCn1sc(=O)n(Cc2ccc(CN)cc2)c1=O.Cl`, for which the Activity result is reported as “Non-toxic”.
On the same count and under the same terms, under `C=CCn1sc(=O)n(Cc2ccccc2)c1=O` stands “Non-toxic”.

Another data set concerns MV4-11. Put plainly: Cytotoxicity against human MV411 cells assessed as reduction of cell viability at 5 uM after 24 hrs by Annexin V-Fluorescein isothiocyanate and 7-aminoactinomycin D staining. It is filed as functional, cell-based.
Conditions: not given
Summed up: as §1
With `C=CCn1sc(=O)n(Cc2ccccc2)c1=O`, the result was inactive.

For a further data set, the system named is MV4-11. Put plainly: Cytotoxicity against human MV411 cells assessed as reduction of cell viability at 10 uM after 24 hrs by Annexin V-Fluorescein isothiocyanate and 7-aminoactinomycin D staining. It is filed as functional, cell-based.
Conditions: not given
The gist of the method: as §1
As for `C=CCn1sc(=O)n(Cc2ccccc2)c1=O`, the result was Active.

The next data set concerns MV4-11. The experiment in a line: Cytotoxicity against human MV411 cells assessed as reduction of cell viability at 20 uM after 30 mins by Annexin V-Fluorescein isothiocyanate and 7-aminoactinomycin D staining. The data set is classed as functional.
Conditions: not given
Summed up:
as §1
For `C=CCn1sc(=O)n(Cc2ccccc2)c1=O`, the Activity is 50%.

A further data set relates to MV4-11. The experiment in a line: Cytotoxicity against human MV411 cells assessed as reduction of cell viability at 5 uM after 30 mins by Annexin V-Fluorescein isothiocyanate and 7-aminoactinomycin D staining.
Conditions: not given
It is filed as functional. The gist of the method: as §1
`O=c1sn(CCBr)c(=O)n1Cc1ccccc1`: the Activity came out at 50%.

The subject of a further data set is MV4-11. Put plainly: Cytotoxicity against human MV411 cells assessed as reduction of cell viability at 10 uM after 2 hrs by Annexin V-Fluorescein isothiocyanate and 7-aminoactinomycin D staining. The data set is classed as functional, cell-based.
Conditions: not given
The gist of the method: as §1
As to `O=c1sn(CCBr)c(=O)n1Cc1ccccc1`, the outcome was Active.

A further data set has as its system MV4-11. Put plainly: Cytotoxicity against human MV411 cells assessed as reduction of cell viability at 10 uM after 30 mins by Annexin V-Fluorescein isothiocyanate and 7-aminoactinomycin D staining.
Conditions: not given
It is filed as functional, cell-based. The gist of the method:
as §1
As to `O=c1sn(CCCl)c(=O)n1Cc1ccccc1`, the result was Active.

The next data set concerns MV4-11. Put plainly: Cytotoxicity against human MV411 cells assessed as reduction of cell viability at 5 uM after 1 to 2 hrs by Annexin V-Fluorescein isothiocyanate and 7-aminoactinomycin D staining. It is filed as functional, cell-based.
Conditions: not given
Summed up: as §1
`O=c1sn(CCCl)c(=O)n1Cc1ccccc1`: the result was Active.
